Compound activity as filed in PubChem.
Rows were chosen to be rich in hits. Some 3.5% of all compounds tested hit in one or more screens of this group.
MrgX1 antagonist – antagonists of human MrgX1 receptor; MRGX1-HEK293 calcium flux, Fluo-4, BAM8-22 antagonism; stronger effect = lower value; AID 588676; 1.3% of 310,000 active; B-score at 10 µM;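 active = calcium-response B-score plate-corrected more than 3 library SD below zero, starting fluorescence within 5 deviations, no agonist response on first addition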;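 also: peak minus trough fluorescence over baseline after final BAM8-22 challenge near maximal dose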
Target sequence (Q96LB2 whole entry, looked up): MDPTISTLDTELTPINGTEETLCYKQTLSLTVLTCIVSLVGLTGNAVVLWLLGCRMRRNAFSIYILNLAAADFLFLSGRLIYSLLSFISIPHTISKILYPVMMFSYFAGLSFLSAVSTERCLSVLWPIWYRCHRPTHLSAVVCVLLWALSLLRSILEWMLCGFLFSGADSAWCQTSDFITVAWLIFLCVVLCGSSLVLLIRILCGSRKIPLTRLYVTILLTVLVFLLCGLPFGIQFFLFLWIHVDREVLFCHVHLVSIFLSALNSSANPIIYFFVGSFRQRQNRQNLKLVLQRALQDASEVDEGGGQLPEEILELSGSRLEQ
MrgX1 ag – agonists of human MrgX1 receptor. Q96LB2. MrgX1-HEK293 cells, Fluo-4 calcium fluorescence, agonist mode; stronger effect = higher value. B-score at 10 µM. 0.44% of 310,000 active. AID 588627;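 active = calcium response B-score plate-corrected fluorescence ratio at least 3 library SD, with starting fluorescence B-score inside 5 SD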
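times = overnight plating, then 30 min 37 °C plus 30 min room-temperature dye loading | assay system = stable human MrgX1 HEK293 cell line | input = fifteen thousand cells per well | signal = kinetic calcium dye fluorescence, Fluo-4 NW | dosing = compound delivered in addition one of three | read-out = B-scored fluorescence response ratio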
RGS4 inh – inhibitors of human RGS4; AID 463165; HEK293 M3R/RGS4 inducible, Fluo-4 calcium flux; stronger effect = higher value; triggered by carbachol at its EC20; P49798; B-score at 10 µM; 0.45% of 310,000 active;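 active = B-score, a plate-corrected calcium signal, over three deviations above library mean, with baseline fluorescence within five deviations of library mean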;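 also: RGS4 expression induced by doxycycline in cells with stable M3 receptor; B-score is computed from the integrated fluorescence ratio over baseline after carbachol; higher B-score means a larger calcium signal and so more RGS4 inhibition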
Target sequence (P49798 whole entry, looked up): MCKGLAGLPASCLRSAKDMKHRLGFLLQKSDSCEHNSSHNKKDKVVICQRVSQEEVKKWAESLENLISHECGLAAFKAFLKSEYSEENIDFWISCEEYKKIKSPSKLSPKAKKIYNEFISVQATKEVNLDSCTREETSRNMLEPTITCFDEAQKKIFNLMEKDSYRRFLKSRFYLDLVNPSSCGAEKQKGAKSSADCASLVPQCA
MrgX1 allo act – allosterically activates human MrgX1 receptor signaling. Q96LB2. MrgX1-HEK293, Fluo-4 calcium flux, FDSS; stronger effect = higher value. B-score at 10 µM. 0.63% of 310,000 active. AID 588675;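 active = plate-corrected calcium response at least 3 library SD above typical, normal starting fluorescence, not activating the receptor alone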;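 also: compound read alongside a low EC10 to EC30 dose of BAM8-22 agonist; peak minus trough fluorescence over baseline measured at the second addition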
RGS4 pot – RGS4 potentiation or activation | 0.92% of 310,000 active | HEK293 M3R/inducible RGS4, carbachol calcium flux Fluo4; stronger effect = lower value | B-score at 10 µM | AID 463111;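 active = B-score of the integrated calcium signal more than 4 SD below the library mean, with starting fluorescence not abnormally high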;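 also: negative B-score means reduced calcium response which marks RGS4 activation or potentiation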
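test system = HEK293 cells with stable M3R and inducible RGS4 | schedule = recording 10 s baseline at 1 Hz, 100 s post-agonist | technique = Fluo4-AM (2 µM) calcium-flux fluorescence, kinetic read | measure = Agonist-evoked peak-minus-minimum fluorescence over baseline, integrated ratio, B score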
Starred values were filed as active, the others as inactive.

Screening CS(=O)(=O)C1=NSC2=NC(=O)/C(=C\c3ccc(OC(=O)c4ccco4)cc3)C(=N)N21 returned MrgX1 antagonist inactive, MrgX1 ag inactive, RGS4 inh inactive, MrgX1 allo act 24.9* and RGS4 pot inactive.
For COc1cccc(C(C(=O)NCc2ccco2)N(Cc2ccco2)C(=O)Cn2nnc3ccccc32)c1 (configuration not stated) the results were MrgX1 antagonist inactive, MrgX1 ag inactive, RGS4 inh inactive, MrgX1 allo act inactive and RGS4 pot -7.24*.
Screening Cc1onc(-c2c(Cl)cccc2Cl)c1C(=O)N1CCc2ccccc21 returned MrgX1 antagonist inactive, MrgX1 ag inactive, RGS4 inh inactive, MrgX1 allo act inactive and RGS4 pot -7.56*.
O=C1C(=C2CCCCC2)SC(=S)N1Cc1ccco1 was read as MrgX1 antagonist inactive, MrgX1 ag inactive, RGS4 inh inactive, MrgX1 allo act inactive and RGS4 pot -7.91*.
For Clc1ccc(SCc2cc(Cl)nc(-c3ccccc3)n2)cc1 the results were MrgX1 antagonist inactive, MrgX1 ag inactive, RGS4 inh inactive, MrgX1 allo act inactive and RGS4 pot -6.96*.
Screening COc1ccc(/C=C2/C(=N)N3N=C(CC(=O)N4CCCC4)SC3=NC2=O)cc1 returned MrgX1 antagonist inactive, MrgX1 ag 34.5*, RGS4 inh inactive, MrgX1 allo act inactive and RGS4 pot inactive.
Screening CCCn1c(C)nnc1SCC(=O)NC1CCCCC1 returned MrgX1 antagonist inactive, MrgX1 ag inactive, RGS4 inh inactive, MrgX1 allo act inactive and RGS4 pot inactive.
Screening O=c1cc(C(F)(F)F)nc(SCc2cccc3ccccc23)[nH]1 returned MrgX1 antagonist -5.13*, MrgX1 ag inactive, RGS4 inh inactive, MrgX1 allo act inactive and RGS4 pot inactive.
CCN(CC)CCNC(=O)c1ccc(NC(=O)c2cn(-c3ccc(F)cc3)nc2-c2cccc(OC)c2)cc1 was read as MrgX1 antagonist inactive, MrgX1 ag inactive, RGS4 inh inactive, MrgX1 allo act inactive and RGS4 pot -10.9*.
COc1cc(/C=N\Nc2nc3ccccc3o2)cc(OC)c1OC was read as MrgX1 antagonist -6.61*, MrgX1 ag inactive, RGS4 inh inactive, MrgX1 allo act inactive and RGS4 pot inactive.
`CSc1ccc(S(=O)(=O)N2CCC(C(=O)NCc3ccccn3)CC2)cc1` gave MrgX1 antagonist inactive, MrgX1 ag inactive, RGS4 inh inactive, MrgX1 allo act inactive and RGS4 pot inactive.
O=C(NCc1ccc(F)cc1)c1ccncc1 was read as MrgX1 antagonist inactive, MrgX1 ag inactive, RGS4 inh inactive, MrgX1 allo act inactive and RGS4 pot inactive.
`CN(Cc1ccccc1)C(=O)CCSc1nc(-c2ccc3c(c2)OCO3)cc(C(F)(F)F)n1` gave MrgX1 antagonist inactive, MrgX1 ag inactive, RGS4 inh inactive, MrgX1 allo act inactive and RGS4 pot inactive.
Screening O=C(CN1CCN(C/C=C/c2ccccc2)CC1)NC(=O)NC1CCCCC1 returned MrgX1 antagonist inactive, MrgX1 ag inactive, RGS4 inh inactive, MrgX1 allo act inactive and RGS4 pot -7*.
For CCOC(=O)c1c(NC(=O)CSc2nnc3c(Cl)cc(Cl)cn23)sc2c1CCC2 the results were MrgX1 antagonist inactive, MrgX1 ag inactive, RGS4 inh inactive, MrgX1 allo act inactive and RGS4 pot inactive.
Screening COc1ccc(S(=O)(=O)NCC(c2ccc(F)cc2)N2CCN(C)CC2)cc1 (configuration not stated) returned MrgX1 antagonist inactive, MrgX1 ag inactive, RGS4 inh inactive, MrgX1 allo act inactive and RGS4 pot inactive.
CC(=O)Oc1ccc2c(=O)c(/C=N/c3cc(=O)[nH]c(=S)[nH]3)coc2c1 was read as MrgX1 antagonist inactive, MrgX1 ag inactive, RGS4 inh inactive, MrgX1 allo act 13.8* and RGS4 pot inactive.
For Cc1sc2ncnc(N/N=C/c3ccc(O)cc3)c2c1C the results were MrgX1 antagonist inactive, MrgX1 ag inactive, RGS4 inh inactive, MrgX1 allo act inactive and RGS4 pot inactive.
O=C(N/N=C/c1c(O)n(-c2ccc(Cl)cn2)c(=O)c2ccccc12)c1ccncc1 was read as MrgX1 antagonist inactive, MrgX1 ag inactive, RGS4 inh inactive, MrgX1 allo act inactive and RGS4 pot -9.57*.
Cc1c(CCOC(=O)C23CC4CC(CC(C)(C4)C2)C3)sc[n+]1CC(=O)c1ccccc1 was read as MrgX1 antagonist inactive, MrgX1 ag inactive, RGS4 inh inactive, MrgX1 allo act inactive and RGS4 pot inactive.
`O=C(NCCCNC(=O)c1ccco1)c1cccc(F)c1` gave MrgX1 antagonist inactive, MrgX1 ag inactive, RGS4 inh inactive, MrgX1 allo act inactive and RGS4 pot inactive.
For CN(Cc1nccn1C)C(=O)CC1C(=O)NCCN1Cc1cccc(Oc2ccccc2)c1 (configuration not stated) the results were MrgX1 antagonist -5.17*, MrgX1 ag inactive, RGS4 inh inactive, MrgX1 allo act inactive and RGS4 pot inactive.
For CC(=O)Nc1sc(/C(C#N)=C/c2ccc(Cl)c(Cl)c2)nc1-c1ccc(C)cc1 the results were RGS4 inh inactive and RGS4 pot -8.86*.
CCn1nnc2cc(C(=O)Nc3cc(S(C)(=O)=O)ccc3Cl)ccc21 was read as MrgX1 antagonist inactive, MrgX1 ag inactive, RGS4 inh inactive, MrgX1 allo act inactive and RGS4 pot inactive.
COc1cc(C(=O)O)ccc1OCc1c(C)noc1C was read as MrgX1 antagonist inactive, MrgX1 ag inactive, RGS4 inh inactive, MrgX1 allo act inactive and RGS4 pot inactive.
`CCCc1cc(C(=O)Nc2ccc(C(=O)c3ccc(C)cc3)cc2)n(C)n1` gave MrgX1 antagonist inactive, MrgX1 ag inactive, RGS4 inh inactive, MrgX1 allo act inactive and RGS4 pot -7.39*.
For O=C(OC(C(=O)Nc1cc(Cl)cc(Cl)c1)c1ccccc1)C1=COCCO1 (configuration not stated) the results were MrgX1 antagonist -5.3*, MrgX1 ag inactive, RGS4 inh inactive, MrgX1 allo act inactive and RGS4 pot inactive.
Screening Brc1cccc(C2Nc3cccc4cccc(c34)N2)c1 returned MrgX1 antagonist inactive, MrgX1 ag inactive, RGS4 inh inactive, MrgX1 allo act inactive and RGS4 pot inactive.
Cc1ccc(C#CC[N+]2(CC#Cc3ccc(C)cc3)CCCCC2)cc1 was read as MrgX1 antagonist inactive, MrgX1 ag inactive, RGS4 inh inactive, MrgX1 allo act inactive and RGS4 pot -7.13*.
